Experimental data as given in publication PMC2697266 (Nature, 2009).

Experiments:
[1] = system: WDR5, RBBP5, and MLL2 on Hoxa9; test: ChIP, WDR5, RBBP5 and MLL2 on Hoxa9; assay type: cell-based, murine; settings: marrow progenitors 15 days after transduction; qualitative
Summary of the method: (§1)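 Mouse Lin- marrow cells were cytokine-stimulated, retrovirally transduced, selected with 1μg/mL puromycin and kept in SCF-only medium. ChIP used 1∼2 million cells for histone marks and 2∼3 million for other factors (p300 antibody 10μg). Equal nonspecific IgG served as antibody control and Chr8Int as negative locus. Triplicate SYBR qPCR gave % of input and fold over IgG.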

[2] = system: p300 on Hoxa9; test: ChIP, p300 recruitment on Hoxa9; assay type: cell-based, murine; settings: 15 days after transduction; qualitative
Summary of the method: as §1

[3] = system: mice transplanted with transduced bone marrow progenitors; test: Murine bone marrow transplantation leukemogenic assay; assay type: in vivo; settings: 12 mice
Summary of the method: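 Lin- marrow from femur and tibia (balb/C or b/6) was prestimulated 2-3 days with SCF, 5ng/mL FLT3 ligand, IL3 and IL6. Cells were infected with MSCV retrovirus encoding 3xFLAG fusion or empty vector. 100,000 cells were injected via tail vein into sublethally irradiated syngeneic mice, 12 per group, and leukemia kinetics were followed.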

[4] = system: H3K4me3 or H3; test: CoIP in transiently transfected 293 cells; assay type: binding; settings: qualitative
Summary of the method: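 Nuclei underwent limited micrococcal nuclease digestion to release mainly mononucleosomes, and insoluble material was removed by centrifugation. Supernatant was incubated with FLAG- or HA-agarose, or with magnetic beads coupled to anti-H3K4me3 or control antibodies. After extensive washing, precipitated proteins were analysed by immunoblot.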

[5] = system: H3K27ac on Hoxa9; test: ChIP, Hoxa9-associated H3 acetylation; assay type: cell-based, murine; settings: marrow progenitors 15 days after transduction, NJL-transduced cells
Summary of the method: as §1

[6] = system: Ezh2 or Suz12, H3K27me3 at Hox-A clusters; test: ChIP, polycomb factors and H3K27me3 at Hox-A cluster; assay type: cell-based, murine; settings: NJL-infected progenitors, qualitative
Summary of the method: as §1

B1: NJL: NUP98 amino acids 1-514 fused to amino acids 1489-1690 of JARID1A transcript variant 1 (protein)
chain: MFNKSFGTPFGGGTGGFGTTSTFGQNTGFGTTSGGAFGTSAFGSSNNTGGLFGNSQTKPGGLFGTSSFSQPATSTSTGFGFGTSTGTANTLFGTASTGTSLFSSQNNAFAQNKPTGFGNFGTSTSSGGLFGTTNTTSNPFGSTSGSLFGPSSFTAAPTGTTIKFNPPTGTDTMVKAGVSTNISTKHQCITAMKEYESKSLEELRLEDYQANRKGPQNQVGAGTTTGLFGSSPATSSATGLFSSSTTNSGFAYGQNKTAFGTSTTGFGTNPGGLFGQQNQQTTSLFSKPFGQATTTQNTGFSFGNTSTIGQPSTNTMGLFGVTQASQPGGLFGTATNTSTGTAFGTGTGLFGQTNTGFGAVGSTLFGNNKLTTFGSSTTSAPSFGTTSGGLFGNKPTLTLGTNTNTSNFGFGTNTSGNSIFGSKPAPGTLGTGLGAGFGTALGAGQASLFGNNQPKIGGPLGTGAFGAPGFNTTTATLGFGAPQAPVALTDPNASAAQQAVLQQHINSLTYSPFGMEEKPLKVKGKDSSEKKRKRKLEKVEQLFGEGKQKSKELKKMDKPRKKKLKLGADKSKELNKLAKKLAKEEERKKKKEKAAAAKVELVKESTEKKREKKVLDIPSKYDWSGAEESDDENAVCAAQNCQRPCKDKVDWVQCDGGCDEWFHQVCVGVSPEMAENEDYICINCAKKQGPVSPGPAPPPSFIMSYKLPMEDLKETS
modifications: left off: 3xFLAG, N-terminal, kept
WDR5, RBBP5, and MLL2 on Hoxa9 [1]: high levels
p300 recruitment on Hoxa9 [2]: recruitment of p300
average time to death of AML [3]: 69 days
association with H3K4me3 or H3 [4]: associated with H3K4me3 or H3
elevation of H3K27ac on Hoxa9 [5]: > 2,000 fold
restriction of polycomb factors (Ezh2 or Suz12) [6]: restricted within Hoxa11-a13
